MEKK2 mut-MEK5: signal of MEK5 binding to mutant human MEKK2 PB1 domain | percent response, % at 10 µM | hit rate 0.35% among 290,000 | bead flow cytometry, Alexa488-MEK5 binding to MEKK2 mutant | AID 1530; in the data active = percent response above about 24%, passing the limit was not always enough
MEKK3 PB1 HTS: raises or lowers MEK5 binding to the human MEKK3 PB1 domain; Q99759; bead-based flow cytometry, Alexa488-MEK5 binding to MEKK3; actives lie on both sides; 0 = blocked by unlabeled MEK5, 100 = vehicle; binding response (% of control), % at 10 µM; hit rate 1.4% among 290,000; AID 1529;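 active = binding response more than 3 SD above or below the average of its plate-row segment, actives on both sides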;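 note: Alexa488 bead fluorescence after subtracting the streptavidin-only scavenger bead signal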
MEKK2 WT-MEK5: raises or lowers MEK5 binding to wildtype human MEKK2 PB1 domain. Q9Y2U5. hit rate 1.1% among 290,000. bead flow cytometry, Alexa488-MEK5 binding to MEKK2 WT; actives lie on both sides. binding response (% of control), % at 10 µM; in the data active = binding response below about 67% or above about 130%
ABCG2 block: human ABCG2 inhibition, ABCB1 as counter-screen; IgMXP3 cells, JC-1 efflux, flow cytometry; Q9UNQ0; hit rate 0.1% among 190,000; inhibition, % at 6.6 µM;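 active = inhibition above 80%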
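Test system: IgMXP3 (ABCG2) plus far-red-tagged CCRF-Adr (ABCB1) cells. Reagent: JC-1 dye as substrate. Timing: 10 min exposure at 25 °C with rotation, no wash. Measured by: flow cytometric JC-1 green MFI at 530 nm. Read-out: percent efflux inhibition, scaled nicardipine 100% to DMSO 0%. Control set: nicardipine and DMSO wells.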
ABCB1 inh: inhibitors of human ABCB1 transporter, ABCG2 counter-screen; P08183; CCRF-Adr cells, JC-1 efflux, flow cytometry; inhibition, % at 6.6 µM; hit rate 0.067% among 190,000; AID 1326; in the data active = inhibition above about 40%;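 note: higher value means more JC-1 retained so stronger ABCB1 efflux block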
WT yeast gro inh: growth inhibition of WT yeast, mitochondrial fusion screen | inhibition, % at 10 µM | hit rate 2.1% among 190,000 | mitochondrial fusion phenotypic screen, WT strain; in the data active = inhibition above about 58%; tested in S. cerevisiae
Each line names hits and unclear results; the compound was inactive in the other large screens. Rows were chosen to be rich in hits. Some 3.5% of all compounds tested hit in one or more screens of this group.

CCOc1cccc2sc(N(CCN(C)C)C(=O)c3ccc4c(c3)OCCO4)nc12	none (no result: ABCG2 block, ABCB1 inh, WT yeast gro inh)
COc1cc(O)c(C(CCN2CCCCC2)c2cc(OC)c(OC)c(OC)c2)c(OC)c1 (configuration not stated)	none (no result: ABCG2 block, ABCB1 inh, WT yeast gro inh)
Cc1ccc(NC(=O)NNc2cccc(Cl)n2)cc1	none
O=C(c1cc2n(n1)C(C(F)(F)F)CC(c1ccco1)N2)N1CCN(c2ccccn2)CC1 (configuration not stated)	none
CCc1nnc(NC(=O)c2ccc(S(=O)(=O)N(C)c3ccccc3)cc2)o1	none
COc1cccc(-c2nc(=S)c3c(o2)CCCC3)c1	WT yeast gro inh 68
COc1ccc(CC(=O)Nc2ccncc2Cl)cc1	none (no result: ABCG2 block, ABCB1 inh, WT yeast gro inh)
Cc1nc(-c2cccc(NS(=O)(=O)c3cccc4ccccc34)c2)cs1	WT yeast gro inh 62
COc1ccccc1C(=O)/C=C/c1ccc(N2CCCCC2)c([N+](=O)[O-])c1	none
C/C(CCN1CCCCc2nc(C)c(C)cc21)=N\O[C@@H](C)CN1CCCCc2nc(C)c(C)cc21	none
CCOC(=O)C1CCN(c2ccc(Cl)nn2)CC1	MEKK2 WT-MEK5 -3.0
CC1CCc2c(sc(NC(=O)COC(=O)c3ccc(O)cc3)c2C#N)C1 (configuration not stated)	WT yeast gro inh 97
COc1ccc2nc(N(CCN(C)C)C(=O)c3ccc4ccccc4c3)sc2c1	none (no result: ABCG2 block, ABCB1 inh, WT yeast gro inh)
ClC(Cl)(c1nnnn1-c1ccccc1)c1nnnn1-c1ccccc1	WT yeast gro inh 88
COc1ccc(C)cc1S(=O)(=O)Nc1ccc(F)cc1	WT yeast gro inh 62
COc1cc(/C=C/C(=O)Nc2ccc(N3CCCCC3)c(S(=O)(=O)Nc3ccccc3Cl)c2)cc(OC)c1OC	MEKK2 WT-MEK5 32.0
CC(=O)OCC[C@H](NS(=O)(=O)OCC(Cl)(Cl)Cl)c1ccccc1	none (no result: ABCG2 block, ABCB1 inh, WT yeast gro inh)
CCOC(=O)c1sc(NC(=O)CSc2n[nH]c(-c3ccc(Cl)cc3Cl)n2)c(C#N)c1C	WT yeast gro inh 58
NS(=O)(=O)c1ccc(NC(=O)CSc2nc(Nc3ccccc3)nc(N3CCOCC3)n2)cc1	none (no result: ABCG2 block, ABCB1 inh, WT yeast gro inh)
O=C1CCC(C(=O)N2CCCC(C(=O)c3ccc4c5c(cccc35)CC4)C2)=NN1 (configuration not stated)	none
Cc1ccc(-n2cc(CN3CCN(Cc4nccn4C)CC3)c(-c3cccc(C)c3)n2)cc1	WT yeast gro inh 66
N#C/C(=C/c1ccc(-c2ccc(S(N)(=O)=O)cc2)o1)C(=O)Nc1ccccc1	none
CCOC(=O)/C(=C/c1ccc(N2CCC(c3ccccc3)=N2)cc1)C(C)=O	WT yeast gro inh 78
C(=N\Nc1ccc2ccccc2n1)/c1ccc2c(c1)OCCO2	none
CC1=C(C#N)C(NC(=O)c2ccc(C)cc2)(C(F)(F)F)C(=O)N1 (configuration not stated)	WT yeast gro inh 77 (no result: MEKK2 mut-MEK5, MEKK3 PB1 HTS, MEKK2 WT-MEK5)
Cc1cc(C)cc(NC(=O)c2ccc([N+](=O)[O-])o2)c1	WT yeast gro inh 78
c1ccc(C2=NN(c3ccccc3)CC2)cc1	none (no result: ABCG2 block, ABCB1 inh, WT yeast gro inh)
CC(C)C(=O)Nc1nnc(SCC(=O)NCc2cccs2)s1	WT yeast gro inh 77.4 (no result: MEKK2 mut-MEK5, MEKK3 PB1 HTS, MEKK2 WT-MEK5)
N#Cc1c(-c2cccnc2)c2c([nH]c1=S)CCCC2	WT yeast gro inh 91
Cc1noc2ncnc(N3CCN(c4cccc(Cl)c4)CC3)c12	WT yeast gro inh 61
Cc1c(C(=O)O)cccc1-c1ccc(/C=C2/NC(=O)N(c3ccccc3)C2=O)o1	MEKK2 WT-MEK5 -10.0
CCCCOC(=O)c1ccc(NC(C)=O)cc1	none
O=C(CCNC(=O)C1CCN(S(=O)(=O)c2ccc(F)cc2)CC1)NCc1cccc(Cl)c1	none (no result: ABCG2 block, ABCB1 inh, WT yeast gro inh)
COc1cc(/C=N/NC(=O)c2cc(-c3ccco3)nc3ccccc23)cc(OC)c1O	none (no result: ABCG2 block, ABCB1 inh, WT yeast gro inh)
O=C(C(Cc1ccccc1)n1cccc1)N1CCN(c2ccccc2)CC1 (configuration not stated)	none
COC(=O)CSc1nc(SCc2ccc(C)cc2)nc2c1CCCC2	WT yeast gro inh 70
CCOC(=O)c1cc(-c2ccccc2)n(CCC(=O)N2CCN(c3ccccc3OC)CC2)c1C	none
Oc1ccc(CCNc2ncnc3ccc(Cl)cc23)cc1	none (no result: ABCG2 block, ABCB1 inh, WT yeast gro inh)
Cc1cc(OCCCCCn2ccnc2)cc(C)c1Cl	none
Cc1nn2c(Nc3ccccc3)c3c(nc2c1-c1ccccc1)CCC3	MEKK3 PB1 HTS 176.0
Cc1ccc(NC(=O)C2C(c3ccccc3)C2(Cl)Cl)c(C)c1 (configuration not stated)	WT yeast gro inh 86
COc1ccc(CC(=O)NNC(=O)c2c(-c3ccccc3Cl)noc2C)cc1OC	none (no result: ABCG2 block, ABCB1 inh, WT yeast gro inh)
COc1ccc(O[C@H]2C=C[C@@H](c3ccccc3)O[C@@H]2CO/N=C(\C)CCN2CCCCc3nc(C)c(C)cc32)cc1	WT yeast gro inh 60
Cc1ccc(C(C)C)c(OCC(=O)Nc2ccc3c(c2)nc(CCN2CCCCC2)n3C)c1	MEKK2 WT-MEK5 141 (no result: ABCG2 block, ABCB1 inh, WT yeast gro inh)
O=C1c2ccccc2C2=Nc3ccccc3SC(c3cccc(F)c3)C12 (configuration not stated)	WT yeast gro inh 84.2
O=[N+]([O-])c1ccc(NC(=S)NCCc2ccc(Cl)cc2)cc1	WT yeast gro inh 83
CCc1nnc(NC(=O)c2ccc(S(=O)(=O)N(CC(C)C)CC(C)C)cc2)o1	WT yeast gro inh 71.8
Cc1ccc(C)c(N2CCN(C(=O)C(Cc3ccccc3)n3cccc3)CC2)c1 (configuration not stated)	WT yeast gro inh 62
Cc1cc(Cl)ccc1OCC(=O)Nc1nc(-c2cccs2)cs1	WT yeast gro inh 60
Cc1cc(-c2ccc(S(=O)(=O)N3CCN(c4ccccc4F)CC3)s2)on1	none (no result: ABCG2 block, ABCB1 inh, WT yeast gro inh)
Cc1ccc(OCc2n[nH]c(=S)n2C2CCCCC2)cc1	WT yeast gro inh 66
CCOC(=O)COc1ccccc1/C=C\[N+](=O)[O-]	WT yeast gro inh 68.6
Cc1cccc(C2c3[nH]c4ccccc4c3CCN2C(=O)c2cc(CC(C)C)[nH]c(=O)n2)n1 (configuration not stated)	none
Cc1nn(C(C)(C)C)c(OC(=O)c2cccs2)c1Sc1ccccc1	WT yeast gro inh 83
Cc1cc(C)nc(N2CCC(C(=O)NCCc3ccc(F)cc3)CC2)n1	WT yeast gro inh 69 (no result: MEKK2 mut-MEK5, MEKK3 PB1 HTS, MEKK2 WT-MEK5)
O=C(/C=C/c1ccc([N+](=O)[O-])cc1)N(c1ccccn1)C1CCCCC1	none
O=C(Nn1c(Cc2ccccc2)nc2ccccc2c1=O)c1c(O)c2cccc3c2n(c1=O)CCC3	WT yeast gro inh 68
C=CCN(CC=C)CC(O)Cn1c2ccccc2c2ccccc21 (configuration not stated)	none
S=C(NC1CCCC1)N1CCN(C/C=C/c2ccccc2)CC1	none
CCCCN=C(NNc1ccc(Br)cc1)C(=O)OCC	WT yeast gro inh 64.4
